Test results reported in the M2OR odorant receptor database.
Where a chain is given by its changes, count along the chain named.

Columns and labels:
Conditions in all cases: stereoisomer not certain
O1440 [1] = test system: T1, O1440
T1 sequence (whole entry): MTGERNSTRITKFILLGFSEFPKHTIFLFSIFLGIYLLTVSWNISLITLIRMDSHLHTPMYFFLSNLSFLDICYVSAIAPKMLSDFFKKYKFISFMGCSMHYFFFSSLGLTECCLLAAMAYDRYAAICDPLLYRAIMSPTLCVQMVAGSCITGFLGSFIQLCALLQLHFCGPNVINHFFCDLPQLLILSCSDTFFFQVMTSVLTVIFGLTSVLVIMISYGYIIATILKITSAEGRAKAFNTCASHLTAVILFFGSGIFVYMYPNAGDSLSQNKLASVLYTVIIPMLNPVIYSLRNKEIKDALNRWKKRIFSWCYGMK
Method in brief: (§1)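 Each receptor–molecule pair is labelled responsive or non-responsive (inactive) according to whether the original authors judged the measured signal statistically different from baseline. The data were taken from the main text and supplementary material of published papers and checked for typos and inconsistencies. Assay methods differed by source, with transient luciferase assays in mammalian cell lines being common.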

O1440 [2] = test system: T2, O1440; remark: listed apart in the source
T2 sequence (whole entry): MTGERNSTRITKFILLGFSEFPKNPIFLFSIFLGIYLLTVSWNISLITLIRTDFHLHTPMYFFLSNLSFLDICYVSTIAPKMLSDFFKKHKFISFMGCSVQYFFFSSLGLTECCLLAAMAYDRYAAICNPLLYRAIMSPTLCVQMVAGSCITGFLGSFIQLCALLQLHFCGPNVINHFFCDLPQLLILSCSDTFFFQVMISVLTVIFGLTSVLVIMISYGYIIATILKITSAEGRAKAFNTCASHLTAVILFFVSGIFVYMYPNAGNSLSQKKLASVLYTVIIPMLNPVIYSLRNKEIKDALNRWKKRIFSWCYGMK
Method in brief: as §1

O13C8 A19D = test system: T3, O13C8 A19D
T3 sequence (whole entry): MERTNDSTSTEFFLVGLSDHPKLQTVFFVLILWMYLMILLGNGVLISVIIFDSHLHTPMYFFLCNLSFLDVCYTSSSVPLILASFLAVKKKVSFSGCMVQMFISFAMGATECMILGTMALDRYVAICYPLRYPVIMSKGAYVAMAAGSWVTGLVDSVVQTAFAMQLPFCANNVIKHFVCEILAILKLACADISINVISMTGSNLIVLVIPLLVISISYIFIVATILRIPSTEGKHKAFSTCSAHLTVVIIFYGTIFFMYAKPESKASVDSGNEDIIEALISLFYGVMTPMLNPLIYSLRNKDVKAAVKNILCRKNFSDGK
Method in brief: as §1

O13C9 H17L V19G L23H = test system: T4, O13C9 H17L V19G L23H
T4 sequence (whole entry): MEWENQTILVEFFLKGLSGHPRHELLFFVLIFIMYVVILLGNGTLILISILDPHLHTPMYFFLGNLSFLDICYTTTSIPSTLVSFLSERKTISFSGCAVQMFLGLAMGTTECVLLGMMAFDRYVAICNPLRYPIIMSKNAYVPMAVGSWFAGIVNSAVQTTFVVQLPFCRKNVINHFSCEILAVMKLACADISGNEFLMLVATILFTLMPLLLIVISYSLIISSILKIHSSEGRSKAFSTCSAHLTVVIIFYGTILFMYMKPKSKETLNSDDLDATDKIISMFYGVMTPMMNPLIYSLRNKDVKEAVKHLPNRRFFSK
Method in brief: as §1

O13C9 Q6H = test system: T5, O13C9 Q6H
T5 sequence (whole entry): T4 sequence (whole entry) with Q6H, L17H, G19V, H23L
Method in brief: as §1

O13F1 F18S T254M = test system: T6, O13F1 F18S T254M
T6 sequence (whole entry): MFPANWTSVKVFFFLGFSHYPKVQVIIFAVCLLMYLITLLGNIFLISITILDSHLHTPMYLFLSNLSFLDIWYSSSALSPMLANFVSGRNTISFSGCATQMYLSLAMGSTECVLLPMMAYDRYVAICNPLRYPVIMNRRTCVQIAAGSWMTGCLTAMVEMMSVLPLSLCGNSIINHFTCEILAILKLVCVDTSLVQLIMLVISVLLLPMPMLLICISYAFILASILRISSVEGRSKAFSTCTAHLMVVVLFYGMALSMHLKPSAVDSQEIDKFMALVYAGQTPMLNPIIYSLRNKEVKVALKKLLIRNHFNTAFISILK
Method in brief: as §1

O13F1 F18S = test system: T7, O13F1 F18S
T7 sequence (whole entry): T6 sequence (whole entry) with M254T
Method in brief: as §1

O13G1 K46I M146L = test system: T8, O13G1 K46I M146L
T8 sequence (whole entry): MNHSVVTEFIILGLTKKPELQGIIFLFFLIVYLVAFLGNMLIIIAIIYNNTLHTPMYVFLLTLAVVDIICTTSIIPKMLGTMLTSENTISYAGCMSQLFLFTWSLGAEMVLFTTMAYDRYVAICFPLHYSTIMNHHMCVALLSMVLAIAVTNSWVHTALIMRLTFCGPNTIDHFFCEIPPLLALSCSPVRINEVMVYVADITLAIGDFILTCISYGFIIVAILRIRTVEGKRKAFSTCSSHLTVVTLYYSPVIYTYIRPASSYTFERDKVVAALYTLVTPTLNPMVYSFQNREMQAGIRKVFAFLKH
Method in brief: as §1

O13G1 = test system: T9, O13G1
T9 sequence (whole entry): T8 sequence (whole entry) with I46K, I132V, L146M
Method in brief: as §1

O13H1 Y266S = test system: T10, O13H1 Y266S
T10 sequence (whole entry): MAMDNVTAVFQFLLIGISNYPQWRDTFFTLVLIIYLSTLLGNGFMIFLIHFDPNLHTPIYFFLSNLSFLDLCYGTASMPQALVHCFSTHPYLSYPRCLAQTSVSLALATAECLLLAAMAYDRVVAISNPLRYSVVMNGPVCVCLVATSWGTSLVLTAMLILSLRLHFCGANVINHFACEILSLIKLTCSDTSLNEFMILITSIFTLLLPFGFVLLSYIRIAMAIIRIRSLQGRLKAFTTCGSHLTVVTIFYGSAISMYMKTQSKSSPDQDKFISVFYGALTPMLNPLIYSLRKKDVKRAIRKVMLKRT
Method in brief: as §1

O13J1 = test system: T11, O13J1
T11 sequence (whole entry): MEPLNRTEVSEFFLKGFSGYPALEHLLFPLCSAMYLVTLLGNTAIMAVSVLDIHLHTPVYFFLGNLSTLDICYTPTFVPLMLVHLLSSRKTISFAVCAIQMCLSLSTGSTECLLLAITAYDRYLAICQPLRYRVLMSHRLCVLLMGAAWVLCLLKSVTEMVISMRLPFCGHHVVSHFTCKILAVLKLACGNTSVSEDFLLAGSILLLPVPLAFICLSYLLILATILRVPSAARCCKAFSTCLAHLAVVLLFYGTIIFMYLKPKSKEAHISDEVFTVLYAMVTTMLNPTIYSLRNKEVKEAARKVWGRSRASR
Method in brief: as §1

O14A2 I133V = test system: T12, O14A2 I133V
T12 sequence (whole entry): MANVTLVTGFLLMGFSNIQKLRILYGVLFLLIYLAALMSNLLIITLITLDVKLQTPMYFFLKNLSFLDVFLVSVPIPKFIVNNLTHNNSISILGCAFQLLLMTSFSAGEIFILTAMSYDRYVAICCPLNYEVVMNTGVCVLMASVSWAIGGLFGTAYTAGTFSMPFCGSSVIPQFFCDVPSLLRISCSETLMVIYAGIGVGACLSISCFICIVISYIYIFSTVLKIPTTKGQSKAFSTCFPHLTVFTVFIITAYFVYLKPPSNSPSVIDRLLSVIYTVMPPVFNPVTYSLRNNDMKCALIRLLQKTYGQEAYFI
Method in brief: as §1

O14CZ = test system: T13, O14CZ
T13 sequence (whole entry): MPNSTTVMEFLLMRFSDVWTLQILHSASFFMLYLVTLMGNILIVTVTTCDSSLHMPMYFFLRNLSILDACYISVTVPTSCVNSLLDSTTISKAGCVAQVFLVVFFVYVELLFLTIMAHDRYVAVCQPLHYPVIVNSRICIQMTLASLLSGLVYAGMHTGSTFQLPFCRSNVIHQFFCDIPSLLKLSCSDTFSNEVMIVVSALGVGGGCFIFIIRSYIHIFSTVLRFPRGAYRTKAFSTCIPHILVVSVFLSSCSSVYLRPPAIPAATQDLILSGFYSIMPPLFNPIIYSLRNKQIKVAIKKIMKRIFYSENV
Method in brief: as §1

O14I1 V36A D50N Y216C = test system: T14, O14I1 V36A D50N Y216C
T14 sequence (whole entry): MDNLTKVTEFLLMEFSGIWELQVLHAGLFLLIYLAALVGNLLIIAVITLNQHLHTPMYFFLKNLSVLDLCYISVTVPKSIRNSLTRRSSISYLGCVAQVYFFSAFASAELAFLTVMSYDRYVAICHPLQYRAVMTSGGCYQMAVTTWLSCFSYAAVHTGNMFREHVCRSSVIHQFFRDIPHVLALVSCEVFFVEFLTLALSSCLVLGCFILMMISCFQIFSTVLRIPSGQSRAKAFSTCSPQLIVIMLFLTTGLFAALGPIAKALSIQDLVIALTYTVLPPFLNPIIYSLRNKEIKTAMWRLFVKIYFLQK
Method in brief: as §1

O14J1 N3Y = test system: T15, O14J1 N3Y
T15 sequence (whole entry): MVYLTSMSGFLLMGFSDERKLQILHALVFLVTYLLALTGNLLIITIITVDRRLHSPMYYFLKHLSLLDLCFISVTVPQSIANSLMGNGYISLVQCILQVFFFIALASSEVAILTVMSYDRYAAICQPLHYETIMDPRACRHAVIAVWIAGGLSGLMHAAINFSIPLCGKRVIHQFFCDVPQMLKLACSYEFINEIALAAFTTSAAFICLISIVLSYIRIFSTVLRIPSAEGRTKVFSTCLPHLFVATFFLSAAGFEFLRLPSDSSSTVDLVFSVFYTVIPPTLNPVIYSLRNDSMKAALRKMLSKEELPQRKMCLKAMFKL
Method in brief: as §1

O14K1 D119Y = test system: T16, O14K1 D119Y
T16 sequence (whole entry): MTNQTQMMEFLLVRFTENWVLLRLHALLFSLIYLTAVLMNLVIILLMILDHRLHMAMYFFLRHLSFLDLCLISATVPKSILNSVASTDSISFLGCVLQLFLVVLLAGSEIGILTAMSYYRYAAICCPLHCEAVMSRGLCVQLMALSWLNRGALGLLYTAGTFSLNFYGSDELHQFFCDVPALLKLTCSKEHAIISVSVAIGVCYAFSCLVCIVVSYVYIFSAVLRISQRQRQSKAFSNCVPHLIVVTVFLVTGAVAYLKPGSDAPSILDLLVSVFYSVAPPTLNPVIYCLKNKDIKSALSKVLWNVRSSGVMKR
Method in brief: as §1

O2A25 = test system: T17, O2A25
T17 sequence (whole entry): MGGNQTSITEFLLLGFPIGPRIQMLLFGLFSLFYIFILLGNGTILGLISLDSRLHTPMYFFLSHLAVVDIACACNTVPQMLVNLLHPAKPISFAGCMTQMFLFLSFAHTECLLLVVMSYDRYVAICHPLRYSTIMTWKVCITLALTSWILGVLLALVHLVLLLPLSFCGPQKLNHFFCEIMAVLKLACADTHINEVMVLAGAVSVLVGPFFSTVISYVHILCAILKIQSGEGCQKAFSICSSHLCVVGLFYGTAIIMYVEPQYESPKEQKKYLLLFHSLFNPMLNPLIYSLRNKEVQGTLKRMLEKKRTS
Method in brief: as §1

O2AE1 = test system: T18, O2AE1
T18 sequence (whole entry): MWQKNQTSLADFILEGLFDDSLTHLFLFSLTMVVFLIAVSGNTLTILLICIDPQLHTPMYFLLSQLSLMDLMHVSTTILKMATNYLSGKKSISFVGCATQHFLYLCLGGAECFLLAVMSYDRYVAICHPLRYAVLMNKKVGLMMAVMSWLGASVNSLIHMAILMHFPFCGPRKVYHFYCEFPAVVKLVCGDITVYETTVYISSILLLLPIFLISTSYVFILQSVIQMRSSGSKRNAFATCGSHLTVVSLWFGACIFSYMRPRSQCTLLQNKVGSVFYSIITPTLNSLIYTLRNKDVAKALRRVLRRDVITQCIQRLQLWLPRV
Method in brief: as §1

O2AJ1 = test system: T19, O2AJ1
T19 sequence (whole entry): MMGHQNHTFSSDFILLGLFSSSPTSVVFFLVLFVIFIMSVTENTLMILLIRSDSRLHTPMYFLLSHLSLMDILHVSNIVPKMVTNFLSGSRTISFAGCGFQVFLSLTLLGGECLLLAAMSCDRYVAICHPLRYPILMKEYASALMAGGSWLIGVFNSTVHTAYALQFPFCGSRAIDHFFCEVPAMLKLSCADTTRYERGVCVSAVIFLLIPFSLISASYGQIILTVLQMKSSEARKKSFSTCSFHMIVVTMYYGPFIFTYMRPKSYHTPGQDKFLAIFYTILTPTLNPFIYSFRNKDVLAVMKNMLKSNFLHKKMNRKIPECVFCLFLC
Method in brief: as §1

O2AK2 S99N = test system: T20, O2AK2 S99N
T20 sequence (whole entry): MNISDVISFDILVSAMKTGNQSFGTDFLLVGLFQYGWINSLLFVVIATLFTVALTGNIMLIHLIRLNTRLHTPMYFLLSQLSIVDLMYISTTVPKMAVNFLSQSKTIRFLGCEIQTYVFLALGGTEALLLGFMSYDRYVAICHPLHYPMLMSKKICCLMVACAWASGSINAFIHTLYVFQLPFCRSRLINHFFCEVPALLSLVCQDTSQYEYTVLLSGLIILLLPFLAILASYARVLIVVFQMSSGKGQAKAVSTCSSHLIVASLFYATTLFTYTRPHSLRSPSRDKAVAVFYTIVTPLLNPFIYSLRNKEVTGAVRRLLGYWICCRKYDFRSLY
Method in brief: as §1

Measured: odorant receptor agonist call;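 also: active if original authors judged signal statistically different from baseline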

CCCCCCCC(=O)CCCCCCC
inactive: O1440 [1] | O1440 [2]

CC1=C(O)C(=O)C(C)O1 (stereo not given)
inactive: O13C8 A19D | O13C9 H17L V19G L23H | O13C9 Q6H | O13F1 F18S T254M | O13F1 F18S | O13G1 K46I M146L | O13G1 | O13H1 Y266S | O13J1 | O14A2 I133V | O14CZ | O14I1 V36A D50N Y216C | O14J1 N3Y | O14K1 D119Y | O2A25 | O2AE1 | O2AJ1 | O2AK2 S99N
